According to article PMC12667952 (bioRxiv, 2025):
Numbering of substitutions follows the chain as printed. Entries after “also recorded” stand apart in the source; their conditions may differ. Read-outs that look alike come from different tables or passages of the source.

Key:
hGlyT2^W215F = target: T1, hGlyT2^W215F (Homo sapiens, UniProt Q9Y345, W215F); assay: Reversibility; format: cell-based
T1 sequence (Q9Y345 1-797 W215F): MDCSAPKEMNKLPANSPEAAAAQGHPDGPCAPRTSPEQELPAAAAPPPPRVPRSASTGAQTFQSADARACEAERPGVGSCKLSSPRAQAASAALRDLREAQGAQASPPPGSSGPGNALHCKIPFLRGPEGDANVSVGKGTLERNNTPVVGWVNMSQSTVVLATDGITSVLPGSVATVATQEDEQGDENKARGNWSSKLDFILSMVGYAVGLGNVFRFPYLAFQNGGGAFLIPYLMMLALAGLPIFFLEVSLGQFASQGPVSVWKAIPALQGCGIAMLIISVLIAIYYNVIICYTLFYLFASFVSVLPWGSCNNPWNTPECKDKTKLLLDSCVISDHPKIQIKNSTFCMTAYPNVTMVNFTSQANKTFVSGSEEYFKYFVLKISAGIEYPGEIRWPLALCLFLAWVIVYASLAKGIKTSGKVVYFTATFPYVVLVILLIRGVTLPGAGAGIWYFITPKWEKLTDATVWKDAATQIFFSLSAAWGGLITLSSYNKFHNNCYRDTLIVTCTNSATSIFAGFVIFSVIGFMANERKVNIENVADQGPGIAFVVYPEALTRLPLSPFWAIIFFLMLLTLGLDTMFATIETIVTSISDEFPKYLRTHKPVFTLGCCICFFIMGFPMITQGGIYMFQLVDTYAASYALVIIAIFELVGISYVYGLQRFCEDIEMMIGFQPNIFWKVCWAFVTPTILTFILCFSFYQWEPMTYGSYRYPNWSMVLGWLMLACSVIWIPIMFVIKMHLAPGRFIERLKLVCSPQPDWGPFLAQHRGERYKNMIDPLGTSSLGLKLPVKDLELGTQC

mice [1] = assay: Grip strength test; format: in vivo, mouse; details: 30 min post-injection
hGlyT2^WT [2] = target: T2, hGlyT2^WT (Homo sapiens, UniProt Q9Y345); format: cell-based
T2 sequence (Q9Y345 1-797): T1 sequence (Q9Y345 1-797 W215F) with F215W

[3] = target: serotonin 2A (5-HT2A) receptor (Homo sapiens, UniProt P28223); assay: 5-HT2A receptor antagonist IC50 determination; format: cell-based
Sequence of serotonin 2A (5-HT2A) receptor (P28223 whole entry, species assumed): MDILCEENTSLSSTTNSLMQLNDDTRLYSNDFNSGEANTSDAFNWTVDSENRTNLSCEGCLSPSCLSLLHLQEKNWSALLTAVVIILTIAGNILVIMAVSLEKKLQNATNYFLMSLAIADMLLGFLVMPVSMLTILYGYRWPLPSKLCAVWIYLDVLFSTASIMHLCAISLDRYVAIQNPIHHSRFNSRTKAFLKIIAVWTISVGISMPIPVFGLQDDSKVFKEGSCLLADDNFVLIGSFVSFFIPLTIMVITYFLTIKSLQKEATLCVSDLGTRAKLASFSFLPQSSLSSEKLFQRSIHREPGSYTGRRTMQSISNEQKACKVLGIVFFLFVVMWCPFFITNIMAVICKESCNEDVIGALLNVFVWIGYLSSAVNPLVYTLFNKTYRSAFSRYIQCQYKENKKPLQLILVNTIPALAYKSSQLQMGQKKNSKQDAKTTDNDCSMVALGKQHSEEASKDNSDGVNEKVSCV

naïve, uninjured mice = assay: Respiratory function by whole-body plethysmography; format: in vivo, mouse
Summary of the method: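 Whole-body plethysmography on naïve, uninjured mice in two parallel chambers linked to a pressure transducer. Mice briefly removed for injection, then returned. Breathing recorded for 5 min at 30, 60, 90, 120 and 180 min post-injection. Frequency, tidal volume and minute volume averaged and normalised to % baseline. […] Two-way ANOVA with Dunnett's test.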

hGlyT2^WT [4] = target: T2, hGlyT2^WT; assay: Sodium dependence of inhibition of glycine transport currents; format: cell-based; details: 300 μM glycine
CCI mice [5] = assay: Cold allodynia; format: in vivo, mouse; details: for Peak reduction of response rate to acetone stimulus: by 2-hour time point
Summary of the method: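 CCI mice tested 14 days after surgery. […] Acetone-evoked cold allodynia scored before surgery, at t = 0 before dosing, and at 0.5, 1, 1.5, 2, 4 and 6 h. Expressed as % of maximal possible responses. Two-way ANOVA with Dunnett's test versus vehicle.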

adrenergic receptors = assay: Cerep panel off-target selectivity screen, adrenergic receptors; format: binding; details: 1 × 10^-5 M
histamine (H1) = assay: Cerep panel off-target selectivity screen, H1; format: binding; details: 1 × 10^-5 M
CCI mice [6] = assay: Mechanical allodynia; format: in vivo, mouse; details: for Peak reduction of response rate to von Frey stimulus: 3 hours
Summary of the method: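 CCI mice tested 14 days after surgery. […] A single 0.4 g von Frey filament (about 15% response in naïve mice) applied to the left hind plantar surface until it bent. Response rate recorded after dosing.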

mice [7] = assay: Side effect scoring; format: in vivo, mouse
Summary of the method: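 Adverse events, including sedation, recorded at each time point as mice were placed in the testing apparatus after i.p. dosing. Each scored 0–3 (none, mild, moderate, severe), and scores averaged per treatment group.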

muscarinic receptors = assay: Cerep panel off-target selectivity screen, muscarinic receptors; format: binding; details: 1 × 10^-5 M
adenosine receptors = assay: Cerep panel off-target selectivity screen, adenosine receptors; format: binding; details: 1 × 10^-5 M
[8] = Study 2: in-life plasma and CNS drug exposure study in male C57BL/6 mice; format: in vivo, mouse; details: 50 mg/kg i.p., 30 min
Summary of the method: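 Contract in-life study in male C57BL/6 mice (22 ± 2 g), acclimated for 3 days. Plasma and brain sampled at 30 and 120 min post-injection. Unbound plasma and brain concentrations calculated.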

## CN(C)C1(CNC(=O)c2ccc3c(c2)CCN3C(=O)c2ccccc2)CCOCC1 [RPI-GLYT2–82, 1-benzoyl-N-((4-(dimethylamino)tetrahydro-2H-pyran-4-yl)methyl)indoline-5-carboxamide]
hGlyT2^W215F
  Washout of inhibitor from hGlyT2^W215F: almost immediate
Mice [1]; 50 mg/kg
  Grip strength (muscle weakness): not at 50 mg/kg
Mice [1]; 250 mg/kg, recovered at 60 minutes
  Grip strength (muscle weakness): transient deficits in the grip-strength test; also recorded: transient muscle weakness
hGlyT2^WT [2]
  IC50: 550 nM
hGlyT2^WT [2]; IC50, inhibition of glycine transport currents, hGlyT2^WT, Xenopus oocytes, currents generated by EC50 (30 μM) glycine, n = 5
  IC50: 554 nM
[3]
  IC50: 1900 nM
naïve, uninjured mice; 50 mg/kg
  Respiration frequency, minute volume (MVb), tidal volume (TVb): did not change
naïve, uninjured mice; 250 mg/kg, frequency and MVb first hour, TVb first 30 minutes
  Respiratory frequency, MVb and TVb: transient changes
hGlyT2^WT [4]; IC50 at 20 mM Na+, 20 mM Na+, choline chloride substitute
  IC50: 159 nM
hGlyT2^WT [4]; IC50 at 100 mM Na+, 100 mM Na+
  IC50: 279 nM
CCI mice [5]; 50 mg/kg i.p.
  Peak reduction of response rate to acetone stimulus: 59%
CCI mice [5]; 100 mg/kg i.p.
  Peak reduction of response rate to acetone stimulus: 62%
CCI mice [5]; 50 and 100 mg/kg
  Efficacy at alleviating cold allodynia compared to gabapentin: comparable efficacy to the control compound gabapentin; also recorded: equivalent efficacy
  Time of peak anti-allodynia effects, cold allodynia: ≤ 2 h
Adrenergic receptors
  Activity at adrenergic receptors: inactive
Histamine (H1)
  Activity at histamine H1: inactive
CCI mice [6]; CCI mice, 50 mg/kg i.p.
  Peak reduction of response rate to von Frey stimulus: 30%
CCI mice [6]; CCI mice, 100 mg/kg i.p.
  Peak reduction of response rate to von Frey stimulus: 42%
CCI mice [6]; CCI mice, 50 and 100 mg/kg i.p.
  Time of maximum efficacy, mechanical allodynia: between 90 minutes and 3 hours post-administration
CCI mice [6]; pregabalin 50 mg/kg
  Efficacy at alleviating mechanical allodynia compared to pregabalin: not as efficacious
Mice [7]; 250 mg/kg (maximal dose)
  Sedation: transient sedation
Mice [7]; 250 mg/kg i.p.
  Time to full recovery from sedation: ≤ 90 min
Muscarinic receptors
  Activity at muscarinic receptors: inactive
Adenosine receptors
  Activity at adenosine receptors: inactive
[8]
  Cu,b, calculated unbound concentration in brain: 597.89 nM
